The list is not random: actives were taken first. Their share in the collection is about 1.9%.
SR-BI DiI-HDL act: activators of SR-BI mediated HDL lipid uptake; CHO ldlA[mSR-BI] cells, DiI-HDL uptake fluorescence, 3 h; 100 = double the neutral-control signal; activation, % at 12.5 µM; 320,000 compounds, 0.096% hits;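 active means mean replicate activation of at least 60% and every replicate at or above 60%; inconclusive means mean or all-replicate condition met, but not both; inactive means mean below 60% and not all replicates reaching 60%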
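Material: SR-BI-overexpressing, LDLR-lacking CHO cells; schedule: compound exposure 3 h, 37 °C; reagent: DiI-labelled HDL at 10 µg/mL final; technique: bottom-read fluorescence, 550/595 nm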
SR-BI HDL uptake: mouse SR-BI HDL lipid transfer inhibition; inhibition, % at 12.5 µM; ldlA[mSR-BI] CHO cells, DiI-HDL uptake fluorescence, 3 h; Q61009; 320,000 compounds, 0.96% hits;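 active means mean replicate inhibition of at least 70% and a set share of replicates each scoring 70 or more; inconclusive means meets just one of the two criteria; inactive means fails both criteria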
Rtt109 Vps75: inhibitors of Candida albicans Rtt109/Vps75 histone acetyltransferase; inhibition, % at 34.9 µM; Q5AAJ8; AID 540336; 330,000 compounds, 0.16% hits; purified Rtt109/Vps75, ThioGlo CoA-SH fluorescence, 4 h;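 active means inhibition of at least 50% in every replicate; inconclusive means best replicate reaches 50% inhibition but some replicates fall short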
Target sequence (Q5AAJ8 whole entry, looked up): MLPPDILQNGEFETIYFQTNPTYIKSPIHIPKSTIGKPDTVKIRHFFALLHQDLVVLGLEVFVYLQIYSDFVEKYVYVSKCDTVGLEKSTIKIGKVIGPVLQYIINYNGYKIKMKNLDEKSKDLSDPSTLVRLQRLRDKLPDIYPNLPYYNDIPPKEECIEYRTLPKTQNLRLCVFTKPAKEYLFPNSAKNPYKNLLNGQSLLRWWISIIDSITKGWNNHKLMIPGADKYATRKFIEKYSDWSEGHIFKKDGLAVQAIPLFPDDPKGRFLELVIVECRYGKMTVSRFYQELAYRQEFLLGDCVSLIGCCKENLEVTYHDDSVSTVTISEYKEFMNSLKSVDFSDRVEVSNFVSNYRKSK
PglD inh: blocks C. jejuni PglD acetyltransferase activity. inhibition, % at 12.5 µM. 360,000 compounds, 0.098% hits. AID 602405. purified PglD enzyme, DTNB colorimetric CoA detection; in the data active means inhibition above about 16%, passing the limit was not always enough; inconclusive means no clear call, values can overlap the other calls
Env fusion inh: HIV envelope-mediated fusion inhibition. HeLa-JRFL Env/CEM21 cell fusion, luciferase. inhibition, % at 12.3 µM. 360,000 compounds, 1.1% hits;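 active means mean replicate inhibition score of at least 50 and every replicate individually at or above 50; inconclusive means only one of the two criteria met; inactive means mean below 50 and not all replicates reaching 50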
Glyco luc inh: N-linked glycosylation inhibition. reporter increase, % at 12.5 µM. 360,000 compounds, 0.23% hits. D54 ERlucT glycosylation luciferase reporter, 24 h; percent of 100 nM tunicamycin response;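 active means mean luciferase reporter signal, scaled so untreated is 0 and the glycosylation-blocking control 100, at or above a set limit in every replicate; inconclusive means mean reaches the limit but not every replicate does; inactive means mean below the limit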;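 further: luciferase carries N-glycosylation sites so blocking glycosylation raises the light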
A number is an active result; n = inactive; u = inconclusive; x = no result shown; + = active, no number; [ ] = dose if it differs, or a comment.

SMILES	SR-BI DiI-HDL act	SR-BI HDL uptake	Rtt109 Vps75	PglD inh	Env fusion inh	Glyco luc inh
CC1(C)CC(=O)c2cc(OCC(=O)N3CCN(c4ccccc4F)CC3)ccc2O1	n	n	n	n	x	n
C[C@H]1CN([C@@H](C)CO)S(=O)(=O)c2ccc(C#CC3CC3)cc2O[C@@H]1CN(C)Cc1ccc(F)cc1	x	x	x	n	n	x
COc1ccc(/C=C/C(=O)NC(=S)NNC(=O)c2c(-c3ccccc3)noc2C)cc1	n	n	n	n	91	n
COc1ccccc1C(=O)Nc1ccc2c(c1)C(=O)N(C)C[C@H](OC)[C@@H](C)CN(C)[C@@H](C)CO2	x	x	x	n	n	x
Cc1cc(NCCCN(C)C)n2c(nc3ccccc32)c1C#N	n	n	n	n	n	34
CCCNC(=O)C[C@H]1CC[C@@H]2[C@@H](COc3ccc(NC(=O)c4cscn4)cc3C(=O)N2C)O1	x	x	x	n	x	x
CC(=O)N(C)C[C@@H]1Oc2ncc(C#Cc3ccc(F)cc3)cc2C(=O)N([C@@H](C)CO)C[C@@H]1C	x	x	x	n	n	x
O=C(CCl)Nc1cn(-c2ccccc2)nc1-c1ccc(F)cc1	n	n	n	x	n	52
CCCC#Cc1ccc([C@H]2[C@@H](CO)N3CCCCN(Cc4cccnc4)C[C@@H]23)cc1	x	x	x	n	x	x
C[C@H]1CN([C@@H](C)CO)C(=O)c2cc(NC(=O)Cn3cnnn3)ccc2O[C@H]1CN(C)C	x	x	x	n	x	x
c1nc(SSc2ncnc3nc[nH]c23)c2[nH]cnc2n1	n	n	n	x	n	106.1
Cn1cnc(CCNC(=O)C[C@H]2CC[C@@H]3[C@H](COC[C@H](O)CN3C(=O)Nc3ccc(F)cc3)O2)c1	x	x	x	n	x	x
Cn1c(-c2ccccc2)c(C#Cc2ccc(N)cc2)c2ccccc21	n	n	n	n	70	n
C[C@H]1CN([C@@H](C)CO)C(=O)c2ccccc2-c2ccccc2CO[C@@H]1CN(C)C(=O)CCC(F)(F)F	x	x	x	x	57[16.7 µM]	x
CC(NC(=O)CN(C)CC(=O)Nc1ccc(Cl)c(C(F)(F)F)c1)c1ccccc1 (stereo not given)	n	n	n	n	103	n
O=C(C[C@@H]1C[C@H]2c3cc(NS(=O)(=O)c4ccc(F)cc4)ccc3O[C@H]2[C@H](CO)O1)NCc1cccc(F)c1	x	x	x	n	n	x
Oc1ccc(C[C@H]2CN([C@@H](Cc3ccc(O)cc3)CN3CCC[C@@H]3CN3C(=S)NC[C@@H]3Cc3ccccc3)C(=S)N2CCc2ccccc2)cc1	x	x	x	n	n	n
CCOC(=O)c1nc(NNC(=O)c2ccc([N+](=O)[O-])cc2)sc1C	n	90.5	n	n	n	n
CC(/C=N/NC(=O)CSc1nc(C)cc(C)n1)=C\c1ccccc1	n	n	n	n	n	n
CCN1CCN(S(=O)(=O)c2ccc(Cl)c(C(=O)Nc3ccccc3N3CCCC3)c2)CC1	n	n	n	n	80.5	n
CCOC(=O)c1ccc(NC(=O)CCc2nc(-c3ccc(C)cc3)no2)cc1	u	n	n	n	n	n
CCOc1ccc(/C=C/C(=O)c2cc(Br)ccc(=O)c2O)cc1	n	n	n	x	64	n
COc1ccccc1-[n+]1c(C)cc(/C=C2\Sc3ccccc3N2C)cc1C	n	n	u	n	n	n
O=C(N/N=C/c1ccc([N+](=O)[O-])s1)c1ccccc1	n	n	n	n	n	n
C[C@@H]1CCCCO[C@@H](CN(C)C(=O)CCC(F)(F)F)[C@@H](C)CN([C@H](C)CO)C(=O)c2cc(NC(=O)Nc3ccc4c(c3)OCO4)ccc2O1	x	x	x	n	n	x
SMILES	SR-BI DiI-HDL act	SR-BI HDL uptake	Rtt109 Vps75	PglD inh	Env fusion inh	Glyco luc inh
COc1cc(/C=N\NC(=O)c2ccc(-c3ccccc3)cc2)cc(OC)c1O	n	91.7	n	n	x	n
Cc1ccc(Nc2c([N+](=O)[O-])c(=O)n(C)c3ccccc23)cc1C	n	71	n	n	x	n
CCCN(C)C[C@@H]1OCCCC[C@H](C)Oc2ccc(NC(=O)NC3CCCCC3)cc2C(=O)N([C@@H](C)CO)C[C@@H]1C	x	x	x	n	n	x
CCC1CN(C(=O)N2CCC(C(=O)NCCc3ccccc3OC)CC2)c2ccccc2O1 (stereo not given)	n	u	n	n	n	n
CCc1cn(C2CC(O)C(CO)O2)c(=O)[nH]c1=O (stereo not given)	n	n	n	n	n	n
O=C(N/N=C\c1ccc([N+](=O)[O-])s1)c1cncc(Br)c1	n	n	n	n	103.8	n
COc1ccc(NC(=O)/C(C#N)=C/c2c(C)nn(-c3ccc(F)cc3)c2Cl)cc1OC	n	76	n	n	n	n
CCCCOc1ccc(C(=O)NCC(=O)N(C)CC(=O)Nc2ccc(N3CCOCC3)cc2)cc1	n	82.4	n	n	x	n
Cc1ccc(-c2ccc3c(c2)O[C@H](CN(C)Cc2ccccc2)[C@H](C)CN([C@H](C)CO)S3(=O)=O)cc1	x	x	x	n	n	x
COc1cccc(NC(=O)N(C)C[C@@H]2Oc3ncc(C#Cc4ccc(F)cc4)cc3C(=O)N([C@@H](C)CO)C[C@H]2C)c1	x	x	x	n	n	x
CCCCCn1c(=O)[nH]c2cc(C(=O)N3CCN(Cc4ccc5c(c4)OCO5)CC3)ccc2c1=O	n	n	x	n	67.2	n
COc1cc(C(=O)Nc2ccc(Nc3ccccc3)cc2)cc(OC)c1OC	n	79	n	n	n	n
O=C(NC1CCC(O)CC1)c1cc(-c2ccc(Cl)cc2)nc2ccccc12 (stereo not given)	n	76.8	n	n	n	n
COc1cc(/C=N\NC(=O)c2ccc(Cl)cc2)ccc1Oc1ccc([N+](=O)[O-])cn1	n	79	n	x	n	n
COc1ccc(C(=O)Nc2cccc(-c3ccc(N4CCOCC4)nn3)c2)cc1OC	n	75	n	n	n	n
COc1cc(CNCCc2c[nH]c3ccccc23)ccc1OCc1ccc(F)cc1	n	n	n	n	x	n
C[C@@H]1CN([C@@H](C)CO)C(=O)c2cccc(NS(=O)(=O)c3ccccc3)c2O[C@@H]1CN(C)S(=O)(=O)c1cn(C)cn1	x	x	x	n	n	x
COC(=O)c1ccc(COc2ccccc2/C=C(\C#N)C(=O)Nc2c(C)cccc2C)cc1	n	n	n	x	n	37
CCCN(CCC)S(=O)(=O)c1ccc(C(=O)Nc2ccc(OCC(=O)N3CCOCC3)cc2)cc1	n	n	x	n	n	40.4
CCOC(=O)c1ccc(N2C(=O)c3n[nH]c(C)c3C2c2ccc(OC)cc2)cc1 (stereo not given)	n	n	77	n	u	n
CCOC(=O)C1=C(C)Nc2ccccc2S1	n	n	51	n	n	n
COc1cc(C(=O)Nc2ccc(N(C)C)cc2)c([N+](=O)[O-])cc1OC	n	n	n	n	n	n
CO[C@@H]1CN(C)C(=O)c2ccc(NC(=O)NC(C)C)cc2OC[C@@H](C)N(CC2CC2)C[C@H]1C	x	x	x	n	n	x

Screening results: PubChem, Broad Institute
